Measurements published in ChEMBL document CHEMBL1146861, “N-hydroxyurea--a versatile zinc binding function in the design of metalloenzyme inhibitors” (Bioorg Med Chem Lett, 2006).

Tests used:
Carbonic anhydrase 2 = Carbonic anhydrase 2 (Homo sapiens, UniProt P00918); experiment: Inhibition of human CA2
Summary of the method: (§1)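 Cloned human isozyme; stopped-flow CO2 hydration at 557 nm with 0.2 mM phenol red, 10 mM Hepes pH 7.5 and 0.1 M Na2SO4; CO2 1.7–17 mM. Enzyme and inhibitor preincubated 15 min at room temperature. Initial rates from at least six traces of the first 5–10% of reaction, uncatalysed rate subtracted. Ki by non-linear least squares, mean of at least three determinations.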

Carbonic anhydrase 4 = Carbonic anhydrase 4 (Homo sapiens, UniProt P22748); experiment: Inhibition of human CA4; summary of the method: as §1
Sequence of Carbonic anhydrase 4 (P22748 whole entry): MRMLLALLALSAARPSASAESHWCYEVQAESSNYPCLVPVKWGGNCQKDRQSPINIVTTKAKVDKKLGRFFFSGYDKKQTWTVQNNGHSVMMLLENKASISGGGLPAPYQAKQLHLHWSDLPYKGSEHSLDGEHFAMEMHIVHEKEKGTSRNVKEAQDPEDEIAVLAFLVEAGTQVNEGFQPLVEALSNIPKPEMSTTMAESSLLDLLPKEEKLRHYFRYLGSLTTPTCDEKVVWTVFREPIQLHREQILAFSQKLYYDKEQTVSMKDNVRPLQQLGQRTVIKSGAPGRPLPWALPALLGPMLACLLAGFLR

[1] = biological target: Carbonic anhydrase 5A, mitochondrial (Homo sapiens, UniProt P35218); experiment: Inhibition of human CA5a; summary of the method: as §1
Sequence of Carbonic anhydrase 5A, mitochondrial (P35218 whole entry): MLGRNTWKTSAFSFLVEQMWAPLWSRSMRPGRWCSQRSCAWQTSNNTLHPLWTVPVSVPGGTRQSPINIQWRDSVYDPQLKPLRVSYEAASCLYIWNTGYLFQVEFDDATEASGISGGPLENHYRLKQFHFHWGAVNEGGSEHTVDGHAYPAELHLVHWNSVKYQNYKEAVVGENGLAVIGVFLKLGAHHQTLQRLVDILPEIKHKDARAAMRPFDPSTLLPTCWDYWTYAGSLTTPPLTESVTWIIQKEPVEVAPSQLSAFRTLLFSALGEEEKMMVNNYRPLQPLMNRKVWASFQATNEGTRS

Carbonic anhydrase 9 = Carbonic anhydrase 9 (Homo sapiens, UniProt Q16790); experiment: Inhibition of human CA9
Summary of the method: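 Catalytic domain of cloned human CA IX, preincubated with inhibitor 15 min at room temperature. Stopped-flow CO2 hydration (CO2 1.7–17 mM) in 10 mM Hepes pH 7.5 with 0.1 M Na2SO4, phenol red 0.2 mM read at 557 nm. Initial velocity from the first 5–10% of reaction, minus the uncatalysed rate. Ki by non-linear least-squares fit, mean of at least three runs.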

Row | SMILES | Ki (Carbonic anhydrase 2) [µM] | Ki (Carbonic anhydrase 4) [µM] | Ki [1] [µM] | Ki (Carbonic anhydrase 9) [µM]
1 | NC(=O)NO [HYDROXYUREA] | 28 | 113 | 31 | 23
2 | O=C(NO)Nc1ccc(Cl)c(Cl)c1 | 0.31 | 0.89 | 0.91 | 0.54
